Assay results gathered from unrelated publications.
Compare with care: the assays were run in different laboratories.
Organism: Mycolicibacterium smegmatis
Effect on: microbial growth

SMILES | assay | system | conditions | MIC
Cl.N=C(N)N/N=C/c1ccc(-c2ccc(/C=N/Nc3ccccc3Cl)cc2)cc1 |  | MC2155 |  | 1.7 µg/mL
C[C@H]1COc2c(N3CCN(C)CC3)c(F)cc3c(=O)c(C(=O)O)cn1c23 | resazurin | MC^2155 | 24 h | 0.14 µg/mL
CCCCCCc1ccc(-c2nc(N)[nH]c2C(F)(F)F)cc1 | broth dilution | ATCC700084 MC^2155 |  | > 200 µM
CC[C@@H](CO)NCCN[C@@H](CC)CO | resazurin | MC^2155 | 24 h | 0.78 µg/mL
NCC[C@H](O)C(=O)N[C@@H]1C[C@H](N)[C@@H](O[C@H]2O[C@H](CN)[C@@H](O)[C@H](O)[C@H]2O)[C@H](O)[C@H]1O[C@H]1O[C@H](CO)[C@@H](O)[C@H](N)[C@H]1O | broth dilution | MC2155 |  | ≤ 0.5 µg/mL
CO[C@@H]1[C@@H](OC(N)=O)[C@@H](O)[C@H](Oc2ccc3c(O)c(NC(=O)c4ccc(O)c(CC=C(C)C)c4)c(=O)oc3c2C)OC1(C)C | resazurin | MC^2155 | 24 h | 8 µg/mL
CCCCCOc1ccc(-c2c[nH]c(N)n2)cc1 |  | ATCC700084 MC^2155 | 48 h | 150 µM
NC[C@@H]1O[C@H](O[C@H]2[C@@H](O)[C@H](O[C@@H]3[C@@H](O)[C@H](N)C[C@H](N)[C@H]3O[C@H]3O[C@H](CO)[C@@H](O)[C@H](O)[C@H]3N)O[C@@H]2CO)[C@H](N)[C@@H](O)[C@@H]1O | broth dilution |  | 72 h | 1 µg/mL
COc1ccc(-c2c[nH]c(N)n2)cc1 |  | ATCC700084 MC^2155 | 48 h | 200 µM
Cc1ccc(Nc2nc(-c3cc(C(=O)Nc4ccccn4)no3)cs2)cc1 |  | MC2155 |  | > 64 µg/mL
C[C@@H](O)[C@H]1C(=O)N2C(C(=O)O)=C(SCCN=CN)C[C@H]12 | resazurin | MC^2155 | 24 h | 2.3 µg/mL
CCOCCOc1ccc(-c2c[nH]c(N)n2)cc1 |  | ATCC700084 MC^2155 | 48 h | > 200 µM
NC[C@H]1O[C@H](O[C@H]2[C@H](O)[C@@H](O[C@H]3O[C@H](CO)[C@@H](O)[C@H](N)[C@H]3O)[C@H](N)C[C@@H]2N)[C@H](N)C[C@@H]1O | broth dilution |  | 72 h | 1 µg/mL
Cc1ccc(Nc2nc(-c3cc(C(=O)Nc4cccc(C)n4)no3)cs2)cc1 |  | MC2155 |  | > 64 µg/mL
Cc1ccc(-c2c[nH]c(N)n2)cc1 |  | ATCC700084 MC^2155 | 48 h | 100 µM
C[C@H]1c2cccc(O)c2C(=O)C2=C(O)[C@]3(O)C(=O)C(C(N)=O)=C(O)[C@@H](N(C)C)[C@@H]3[C@@H](O)[C@@H]21 | resazurin | MC^2155 | 24 h | 0.11 µg/mL
Cc1ccc(Nc2nc(-c3cc(C(=O)Nc4ccc(O)cc4)no3)cs2)cc1 |  | MC2155 |  | > 64 µg/mL
